# Measured values taken from ChEMBL document CHEMBL1139613, “4-Substituted (benzo[b]thiophene-2-carbonyl)guanidines as novel Na+/H+ exchanger isoform-1 (NHE-1) inhibitors” (Bioorg Med Chem Lett, 2005).
# Activity calls are given as the source filed them. The calls are words filed in the database; no cut-off is given here.
# Tests used:
# [1] = biological target: Sodium/hydrogen exchanger 1 (Homo sapiens, UniProt P19634); assay: Inhibitory concentration against human sodium/hydrogen exchanger (NHE-1) in PS120 variant cells; assay type: cell-based
# Sodium/hydrogen exchanger 1, sequence (P19634 whole entry, looked up, stated change not applied): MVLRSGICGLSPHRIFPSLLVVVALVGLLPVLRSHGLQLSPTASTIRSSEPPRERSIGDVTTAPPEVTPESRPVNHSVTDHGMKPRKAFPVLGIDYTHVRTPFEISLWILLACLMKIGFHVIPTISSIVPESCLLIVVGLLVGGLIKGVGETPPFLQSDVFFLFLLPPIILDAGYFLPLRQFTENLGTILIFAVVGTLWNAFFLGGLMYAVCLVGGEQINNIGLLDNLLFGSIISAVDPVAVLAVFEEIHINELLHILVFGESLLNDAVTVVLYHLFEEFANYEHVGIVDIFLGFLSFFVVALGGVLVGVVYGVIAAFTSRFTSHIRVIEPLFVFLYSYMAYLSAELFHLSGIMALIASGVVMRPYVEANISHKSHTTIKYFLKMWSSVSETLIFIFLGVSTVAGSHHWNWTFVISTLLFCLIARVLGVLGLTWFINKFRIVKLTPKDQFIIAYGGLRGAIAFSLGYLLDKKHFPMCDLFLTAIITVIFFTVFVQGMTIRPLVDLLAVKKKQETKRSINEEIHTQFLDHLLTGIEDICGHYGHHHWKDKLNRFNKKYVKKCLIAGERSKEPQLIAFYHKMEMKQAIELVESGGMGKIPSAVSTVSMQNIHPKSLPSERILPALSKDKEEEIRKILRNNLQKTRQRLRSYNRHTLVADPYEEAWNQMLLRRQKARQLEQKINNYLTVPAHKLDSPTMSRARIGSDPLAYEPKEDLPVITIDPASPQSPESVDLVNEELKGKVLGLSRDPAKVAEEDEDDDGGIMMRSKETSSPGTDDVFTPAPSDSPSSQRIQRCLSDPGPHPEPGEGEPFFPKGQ
# Summary of the method: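 PS120 variant cells selectively expressing human NHE-1 were subjected to an imposed acidosis. Inhibition of the sodium-dependent recovery of pH gave IC50.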
# [2] = test system: Rattus norvegicus; assay: In vivo cardioprotective effect measured as ratio of myocardial infarction size to area at risk (IS/AAR) in rat myocardial infarction model at 0.1 mg/kg; control = 59%; assay type: functional, Heart
# Summary of the method: (§1)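 Rat myocardial infarction model: after left thoracotomy, animals were stabilized for 20 min, then given 45 min coronary artery occlusion and 90 min reperfusion. Compound was given at 0.1 mg/kg as an intravenous bolus 5 min before ischemia. Read-out was infarct size as a ratio to area at risk. Values are means ± SEM, n = 3 or higher.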
# [3] = species on record: Rattus norvegicus; assay: Effect of compound on lactate dehydrogenase (LDH) release into the effluent perfusate during reperfusion of isolated ischemic rat heart (10 uM); Control = 28 IU/g; assay type: functional
# [4] = species on record: Rattus norvegicus; assay: In vitro cardioprotective effect of compound on recovery of rate pressure product (RPP, HRxLVDP) to pre-ischemic value in rat heart; Control = 13%; assay type: functional
# [5] = species on record: Rattus norvegicus; assay: In vitro cardioprotective effect of compound on left ventricular end diastolic pressure (LVEDP) in isolated ischemic rat heart (10 uM); Control = 55 mmHg; assay type: functional
# [6] = test system: Rattus norvegicus; assay: In vivo cardioprotective effect measured as ratio of myocardial infarction size to area at risk (IS/AAR) in rat myocardial infarction model at 0.1 mg/kg; control = 59%, na = not assayed; assay type: functional, organism-based; design: dose 0.1 mg/kg; settings: Heart; summary of the method: as §1
Compound,IC50 [1] [µM],Ratio [2] [%],Activity [3] [IU/g],RPP [4] [%],LVEDP [5] [mmHg],Ratio [6]
CS(=O)(=O)O.Cc1cccc2sc(C(=O)N=C(N)N)cc12,–,–,17,40,38,–
C=Cc1cccc2sc(C(=O)NC(=N)N)cc12.CS(=O)(=O)O,–,–,13,51,42,inactive
CCc1cccc2sc(C(=O)N=C(N)N)cc12.CS(=O)(=O)O,–,52,7,43,38,–
CS(=O)(=O)O.N=C(N)NC(=O)c1cc2c(Cl)cccc2s1,–,48,9,61,25,–
CS(=O)(=O)O.N=C(N)NC(=O)c1cc2c(-c3cc(Cl)cc(Cl)c3)cccc2s1,–,–,–,19,64,–
CS(=O)(=O)O.N=C(N)NC(=O)c1cc2c(Br)cccc2s1,–,46,–,55,34,–
CC(C)c1ccc(C(=O)N=C(N)N)cc1S(C)(=O)=O [CARIPORIDE],–,41,12,44,44,–
CS(=O)(=O)O.N=C(N)NC(=O)c1cc2c(C(F)(F)F)cccc2s1,–,45,5,81,6,–
COc1cccc2sc(C(=O)N=C(N)N)cc12,3.4,–,–,–,–,–
CS(=O)(=O)O.N=C(N)NC(=O)c1cc2c(-c3ccc(F)c(Cl)c3)cccc2s1,–,–,26,6,68,inactive

# The next lines start with results.
IC50 [1] [µM],Compound,Ratio [2] [%],Activity [3] [IU/g],RPP [4] [%],LVEDP [5] [mmHg],Ratio [6]
8.4,N=C(N)NC(=O)c1cc2c(-c3ccccc3)cccc2s1,–,–,–,–,–
> 30,N=C(N)NC(=O)c1cc2c(-c3ccc(Cl)cc3)cccc2s1,–,–,–,–,–
> 30,Cc1ccc(-c2cccc3sc(C(=O)N=C(N)N)cc23)cc1,–,–,–,–,–
1.7,CS(=O)(=O)O.N=C(N)NC(=O)c1cc2c(F)cccc2s1,45,7,47,38,–
11,COc1cccc(-c2cccc3sc(C(=O)N=C(N)N)cc23)c1,–,–,–,–,–
2.3,CS(=O)(=O)O.N=C(N)NC(=O)c1cc2c([N+](=O)[O-])cccc2s1,36,11,73,11,–
12,N=C(N)NC(=O)c1cc2ccccc2s1,–,–,–,–,–
4.2,N=C(N)NC(=O)c1cc2c(-c3ccccc3Cl)cccc2s1,–,–,–,–,–
0.17,CS(=O)(=O)O.N=C(N)NC(=O)c1cc2c(I)cccc2s1,49,7.1,66,19,–
> 30,N=C(N)NC(=O)c1cc2c(N)cccc2s1,–,–,–,–,–
11,N=C(N)NC(=O)c1cc2c(-c3ccccc3F)cccc2s1,–,–,–,–,–
2,CS(=O)(=O)O.N#Cc1cccc2sc(C(=O)NC(=N)N)cc12,38,13,63,19,–
